Measurements reported in article PMC10471475 (Parasites, Hosts and Diseases, 2023).
Values joined by “and” are separate entries in the source; they are usually repeats but may differ in a detail not shown here. Equal values may be shown once. Marks after values point to notes of the source that are not given here.

Legend:
[1] = Pharmacokinetic analysis of N-89 in mice after single po or iv administration; assay type: in vivo, ICR mice; conditions: for plasma concentration: detection limit 5 ng/ml
How it was run: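 Male ICR mice got a single dose of test compound: 75 mg/kg po in olive oil or 30 mg/kg iv in 10% ethanol/10% Cremophor EL/80% saline. Blood sampled 0.25–10 h, one sample per mouse, 5 mice per time. Plasma obtained by centrifugation 10 min, 945 g, 4°C, acetonitrile-extracted, then LC/MS/MS (detection limit 5 ng/ml). Cmax observed; AUC and MRT from the mean time course (n=5).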

P. berghei (NK65 strain) [2] = test: Peters' 4-day suppressive test by different administration routes; assay type: in vivo, Plasmodium berghei
How it was run: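 Peters' 4-day test: male ICR mice, iv inoculation of 1×10^5 P. berghei NK65-infected erythrocytes. First dose 2 h post-inoculation, then dosing on days 0–3. Routes and doses: po 0–80 mg/day in olive oil; iv 0–80 mg/day in ethanol/Cremophor EL/saline 10:10:80; sq 0–8 mg/day in the iv vehicle. Vehicle controls; 5 mice/group. Day-4 thin-film parasitemia, expressed as percent reduction; ED50/ED90 by sigmoidal dose-response fit.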

P. berghei (NK65 strain) [3] = test: Antimalarial activity following repeated oral dosing; assay type: in vivo, Plasmodium berghei; conditions: for Parasitemia day 1: before treatment (treatment days 2-4); for Parasitemia day 2: start of treatment
P. falciparum = conditions: cited from earlier work
[4] = tested on: mouse mammary tumor FM3A cells; conditions: in vitro; cited from earlier work
[5] = tested on: malaria parasites in mice; conditions: ointment, transdermal, cited from earlier work
P. berghei = conditions: cited from earlier work
[6] = ICR, mouse, plasma, iv, 30 mg/kg
[7] = ICR, mouse, plasma, po, 75 mg/kg
[8] = po, olive oil, 4 days, parasitemia on day 4
[9] = 50 mg/kg po thrice daily days 2-4
[10] = 50 mg/kg po thrice daily for 3 days
[11] = 75 mg/kg po 3 times daily days 2-4

Work on C1CCCCCC2(CCCCC1)OOCCCOO2 [N-89, 1,2,6,7-tetraoxaspiro[7.11]nonadecane] yielded an AUC(0-inf) [1, 6] of 13600 ng·h/mL, an AUC(0-t) [1, 6] of 13600 ng·h/mL and an MRT [1, 6] of 14.4 min. For the same compound, the Vd [1, 6] was 0.53 L/kg, the clearance [1, 6] was 36.8 mL/min/kg and the concentration at 0.25 h [1, 6] was 18.3 µg/mL. The half-life [1, 6] was 90 min, the bioavailability ([1]; ICR, mouse, plasma, oral, 75 mg/kg) was 7.01% and the AUC(0-inf) [1, 7] was 2380 ng·h/mL. It also gave an AUC(0-t) [1, 7] of 2370 ng·h/mL, a Cmax [1, 7] of 1.59 µg/mL and an MRT [1, 7] of 107 min. The Tmax [1, 7] was 45 min, the concentration at 8 h [1, 7] was 0.0081 µg/mL and the half-life [1, 7] was 58.2 min. The plasma concentration ([1]; mice, 30 mg/kg iv, at 5 h) was “could not be detected”, the plasma concentration ([1]; mice, 75 mg/kg po, at 10 h) was “could not be detected” and the Cmax ([1]; mice, single dose 75 mg/kg po (Table 1)) was 1590 µg/mL. For the same compound, the ED50 (P. berghei (NK65 strain) [2]; Plasmodium berghei, 96 h, sq, ethanol:Cremophor EL:saline 1:1:8, 4 days) was 2.5 ± 1.1 mg/kg, the ED50 (P. berghei (NK65 strain) [2]; Plasmodium berghei, iv, 96 h, iv, ethanol:Cremophor EL:saline 1:1:8, 4 days) was 14.5 ± 1.9 mg/kg and the ED90 (P. berghei (NK65 strain) [2]; iv, ethanol:Cremophor EL:saline 1:1:8, 4 days) was 21.0 ± 0.8 mg/kg. The ED50 (P. berghei (NK65 strain) [2]; [8]) was 20.5 ± 2.0 mg/kg, the ED90 (P. berghei (NK65 strain) [2]; [8]) was 43.5 ± 1.5 mg/kg and the ED90 (P. berghei (NK65 strain) [2]; sq, ethanol:Cremophor EL:saline 1:1:8, 4 days) was 3.8 ± 1.0 mg/kg. The “Parasitemia day 1” value (P. berghei (NK65 strain) [3]; 50 mg/kg po group) was 0.10±0.04%, the “Parasitemia day 3” value (P. berghei (NK65 strain) [3]; [9]) was 0.11±0.06% and the “Parasitemia day 4” value (P. berghei (NK65 strain) [3]; [9]) was 0.01±0.01%. The “Parasitemia day 5” value (P. berghei (NK65 strain) [3]; [9]) was 0.002±0.004^c %, the “Parasitemia day 6” value (P. berghei (NK65 strain) [3]; [9]) was 0.00^b % and the “parasitemia of the one mouse not yet cured on day 5” value (P. berghei (NK65 strain) [3]; [9]) was 0.01%. For the same compound, the “Parasitemia day 2” value (P. berghei (NK65 strain) [3]; [9]) was 0.51±0.14%, the cure effect (P. berghei (NK65 strain) [3]; [10]) was “complete cure effect” and the “day on which parasites were eliminated / all mice cured, no recurrence to day 30” value (P. berghei (NK65 strain) [3]; [10]) was 6 days. For the same compound, the “Parasitemia day 3” value (P. berghei (NK65 strain) [3]; [11]) was 0.26±0.05%, the “Parasitemia day 4” value (P. berghei (NK65 strain) [3]; [11]) was 0.01±0.01^a % and the “Parasitemia day 5” value (P. berghei (NK65 strain) [3]; [11]) was 0.00^b %. The “Parasitemia day 6” value (P. berghei (NK65 strain) [3]; [11]) was 0.00%, the “parasitemia of the 4 mice not yet cured on day 4” value (P. berghei (NK65 strain) [3]; [11]) was “below 0.015%” and the “Parasitemia day 2” value (P. berghei (NK65 strain) [3]; [11]) was 0.70±0.19%. For the same compound, the “day on which parasites were eliminated / all mice cured, no recurrence to day 30” value (P. berghei (NK65 strain) [3]; 75 mg/kg po 3 times daily for 3 days) was 5 days and 4 to 5 days, the “Parasitemia day 1” value (P. berghei (NK65 strain) [3]; 75 mg/kg po group) was 0.09±0.07% and the “EC50 value of P. falciparum in vitro” value (P. falciparum) was 6.8 ng/mL. The “toxicity against P. falciparum relative to FM3A cells (selective toxicity)” value [4] was 350 fold, the “day from which parasites disappeared post-treatment” value ([5]; 60 mg/kg twice daily for 4 days at 0.2% parasitemia) was 7 days and the “recurrence and dermal irritation” value ([5]; 60 mg/kg twice daily for 4 days) was “without parasite recurrence or dermal irritation”.
For C[C@H]1[C@@H](OCc2ccc(C(=O)O)cc2)O[C@@H]2O[C@@]3(C)CC[C@H]4[C@H](C)CC[C@@H]1[C@@]24OO3 [artelinic acid], the “effect of topical gel on infected mice” value (P. berghei; gel applied topically twice/day x 3 days post-infection, dose 270 mg/kg) is listed as “prevented the death”.
For CO[C@H]1O[C@@H]2O[C@@]3(C)CC[C@H]4[C@H](C)CC[C@@H]([C@H]1C)[C@@]24OO3 [artemether], the “effect of topical formulation on infected mice” value (P. berghei; improved formulation, same experimental conditions, dose 60 mg/kg) is listed as “efficient”.
